Assays:
[1] = Displacement of [125I]IMPY from beta amyloid protein plaques in Alzheimer's disease patient brain; design: species or system Homo sapiens
In short: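 Competition binding to pooled gray-matter homogenates from four AD brains (approximately 100 mg wet tissue/mL in PBS pH 7.4; 20–50 μg per tube). [125I]2 at 0.04–0.06 nM; inhibitors 10^-5–10^-10 M in PBS with 0.1% BSA; final volume 1 mL. Nonspecific binding with 600 nM 2. Incubated 37 °C, 2 h; GF/B filtration, gamma counting. Ki from nonlinear regression.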

Zone of skin [2] = assay: Biodistribution in ICR mouse skin at 5 to 10 uCi, iv after 2 hrs; format: ADME, organism-based; settings: in vivo
In short: (§1)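 Male ICR mice (22–25 g) under isoflurane anesthesia; [125I] or [18F] tracer (5–10 μCi) in 0.15 mL of 0.1% bovine serum albumin solution injected into the tail vein. Groups of n = 3 per time point, killed by cervical dislocation. Organs removed, weighed and gamma-counted against diluted aliquots of injected dose, giving % dose/organ and % ID/g. Total blood activity assumed as 7% of body weight.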

Thyroid gland [3] = assay: Biodistribution in ICR mouse thyroid at 5 to 10 uCi, iv after 30 mins; format: ADME, organism-based; settings: in vivo, 0.5 h; in short: as §1
Kidney [4] = assay: Biodistribution in ICR mouse kidney at 5 to 10 uCi, iv after 2 hrs; format: ADME, organism-based; settings: in vivo; in short: as §1
Blood [5] = assay: Biodistribution in ICR mouse blood at 5 to 10 uCi, iv after 30 mins; format: ADME, organism-based; settings: in vivo, 0.5 h; in short: as §1
Kidney [6] = assay: Biodistribution in ICR mouse kidney at 5 to 10 uCi, iv after 1 hr; format: ADME, organism-based; settings: in vivo; in short: as §1
Muscle tissue [7] = assay: Biodistribution in ICR mouse muscle at 5 to 10 uCi, iv after 2 hrs; format: ADME, organism-based; settings: in vivo; in short: as §1
Zone of skin [8] = assay: Biodistribution in ICR mouse skin at 5 to 10 uCi, iv after 30 mins; format: ADME, organism-based; settings: in vivo, 0.5 h; in short: as §1
Blood [9] = assay: Biodistribution in ICR mouse blood at 5 to 10 uCi, iv after 1 hr; format: ADME, organism-based; settings: in vivo; in short: as §1
Lung [10] = assay: Biodistribution in ICR mouse lung at 5 to 10 uCi, iv after 2 mins; format: ADME, organism-based; settings: in vivo; in short: as §1
Spleen [11] = assay: Biodistribution in ICR mouse spleen at 5 to 10 uCi, iv after 2 mins; format: ADME, organism-based; settings: in vivo; in short: as §1
Zone of skin [12] = assay: Biodistribution in ICR mouse skin at 5 to 10 uCi, iv after 1 hr; format: ADME, organism-based; settings: in vivo; in short: as §1
Zone of skin [13] = assay: Biodistribution in ICR mouse skin at 5 to 10 uCi, iv after 2 mins; format: ADME, organism-based; settings: in vivo; in short: as §1
Liver [14] = assay: Biodistribution in ICR mouse liver at 5 to 10 uCi, iv after 2 mins; format: ADME, organism-based; settings: in vivo; in short: as §1
Blood [15] = assay: Biodistribution in ICR mouse blood at 5 to 10 uCi, iv after 2 hrs; format: ADME, organism-based; settings: in vivo; in short: as §1
Brain [16] = assay: Biodistribution in ICR mouse brain at 5 to 10 uCi, iv after 2 hrs; format: ADME, organism-based; settings: in vivo; in short: as §1
Thyroid gland [17] = assay: Biodistribution in ICR mouse thyroid at 5 to 10 uCi, iv after 1 hr; format: ADME, organism-based; settings: in vivo; in short: as §1
Muscle tissue [18] = assay: Biodistribution in ICR mouse muscle at 5 to 10 uCi, iv after 1 hr; format: ADME, organism-based; settings: in vivo; in short: as §1
Thyroid gland [19] = assay: Biodistribution in ICR mouse thyroid at 5 to 10 uCi, iv after 2 mins; format: ADME, organism-based; settings: in vivo; in short: as §1
Muscle tissue [20] = assay: Biodistribution in ICR mouse muscle at 5 to 10 uCi, iv after 30 mins; format: ADME, organism-based; settings: in vivo, 0.5 h; in short: as §1
Heart [21] = assay: Biodistribution in ICR mouse heart at 5 to 10 uCi, iv after 1 hr; format: ADME, organism-based; settings: in vivo; in short: as §1
Blood [22] = assay: Biodistribution in ICR mouse blood at 5 to 10 uCi, iv after 2 mins; format: ADME, organism-based; settings: in vivo; in short: as §1
Brain [23] = assay: Biodistribution in ICR mouse brain at 5 to 10 uCi, iv after 2 mins; format: ADME, organism-based; settings: in vivo; in short: as §1
Lung [24] = assay: Biodistribution in ICR mouse lung at 5 to 10 uCi, iv after 2 hrs; format: ADME, organism-based; settings: in vivo; in short: as §1
Brain [25] = assay: Biodistribution in ICR mouse brain at 5 to 10 uCi, iv after 30 mins; format: ADME, organism-based; settings: in vivo, 0.5 h; in short: as §1
Kidney [26] = assay: Biodistribution in ICR mouse kidney at 5 to 10 uCi, iv after 30 mins; format: ADME, organism-based; settings: in vivo, 0.5 h; in short: as §1
Muscle tissue [27] = assay: Biodistribution in ICR mouse muscle at 5 to 10 uCi, iv after 2 mins; format: ADME, organism-based; settings: in vivo; in short: as §1
Kidney [28] = assay: Biodistribution in ICR mouse kidney at 5 to 10 uCi, iv after 2 mins; format: ADME, organism-based; settings: in vivo; in short: as §1
Lung [29] = assay: Biodistribution in ICR mouse lung at 5 to 10 uCi, iv after 1 hr; format: ADME, organism-based; settings: in vivo; in short: as §1
Brain [30] = assay: Biodistribution in ICR mouse brain at 5 to 10 uCi, iv after 1 hr; format: ADME, organism-based; settings: in vivo; in short: as §1
Lung [31] = assay: Biodistribution in ICR mouse lung at 5 to 10 uCi, iv after 30 mins; format: ADME, organism-based; settings: in vivo, 0.5 h; in short: as §1
Heart [32] = assay: Biodistribution in ICR mouse heart at 5 to 10 uCi, iv after 2 hrs; format: ADME, organism-based; settings: in vivo; in short: as §1
Spleen [33] = assay: Biodistribution in ICR mouse spleen at 5 to 10 uCi, iv after 1 hr; format: ADME, organism-based; settings: in vivo; in short: as §1
Liver [34] = assay: Biodistribution in ICR mouse liver at 5 to 10 uCi, iv after 1 hr; format: ADME, organism-based; settings: in vivo; in short: as §1
[35] = Partition coefficient, log P of the compound; format: physicochemical; settings: octanol/water
In short: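 [125I] or [18F] tracer mixed with 3 g each of 1-octanol and 0.1 M phosphate buffer pH 7.4. Vortexed 3 min at room temperature, then centrifuged 5 min. Two 0.5 g samples from each layer counted; PC is the ratio of cpm/g in octanol to cpm/g in buffer. The octanol layer was repartitioned until values were consistent.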

Heart [36] = assay: Biodistribution in ICR mouse heart at 5 to 10 uCi, iv after 2 mins; format: ADME, organism-based; settings: in vivo; in short: as §1
Heart [37] = assay: Biodistribution in ICR mouse heart at 5 to 10 uCi, iv after 30 mins; format: ADME, organism-based; settings: in vivo, 0.5 h; in short: as §1
Liver [38] = assay: Biodistribution in ICR mouse liver at 5 to 10 uCi, iv after 2 hrs; format: ADME, organism-based; settings: in vivo; in short: as §1
Spleen [39] = assay: Biodistribution in ICR mouse spleen at 5 to 10 uCi, iv after 30 mins; format: ADME, organism-based; settings: in vivo, 0.5 h; in short: as §1
Liver [40] = assay: Biodistribution in ICR mouse liver at 5 to 10 uCi, iv after 30 mins; format: ADME, organism-based; settings: in vivo, 0.5 h; in short: as §1
Spleen [41] = assay: Biodistribution in ICR mouse spleen at 5 to 10 uCi, iv after 2 hrs; format: ADME, organism-based; settings: in vivo; in short: as §1

CN(C)c1ccc(-c2cn(-c3ccc(OCCO)cc3)nn2)cc1
Ki [1]: 0.01 µM

CN(C)c1ccc(-c2cn(-c3ccc(OCCCO)cc3)nn2)cc1
Ki [1]: 0.075 µM

CN(C)c1ccc(-c2cn(-c3ccc(OCCOCCOCCF)cc3)nn2)cc1
Ki [1]: 0.0084 µM

CN(C)c1ccc(-c2cn(-c3ccc(OCC[18F])cc3)nn2)cc1
Drug uptake (Zone of skin [2]): 1.42 % ID/g | Drug uptake (Thyroid gland [3]): 1.89 % ID/g | Drug uptake (Kidney [4]): 2.01 % ID/g | Drug uptake (Blood [5]): 2.65 % ID/g | Drug uptake (Kidney [6]): 2.44 % ID/g | Drug uptake (Muscle tissue [7]): 1.11 % ID/g | Drug uptake (Zone of skin [8]): 1.82 % ID/g | Drug uptake (Blood [9]): 2.45 % ID/g | Drug uptake (Lung [10]): 5.68 % ID/g | Drug uptake (Spleen [11]): 4.04 % ID/g | Drug uptake (Zone of skin [12]): 1.72 % ID/g | Drug uptake (Zone of skin [13]): 0.51 % ID/g | Drug uptake (Liver [14]): 11.6 % ID/g | Drug uptake (Blood [15]): 2.3 % ID/g | Drug uptake (Brain [16]): 2.08 % ID/g | Drug uptake (Thyroid gland [17]): 3.25 % ID/g | Drug uptake (Muscle tissue [18]): 1.33 % ID/g | Drug uptake (Thyroid gland [19]): 1.41 % ID/g | Drug uptake (Muscle tissue [20]): 1.51 % ID/g | Drug uptake (Heart [21]): 2.02 % ID/g | Drug uptake (Blood [22]): 2.63 % ID/g | Drug uptake (Brain [23]): 5.92 % ID/g | Drug uptake (Lung [24]): 1.79 % ID/g | Drug uptake (Brain [25]): 2.53 % ID/g | Drug uptake (Kidney [26]): 3.35 % ID/g | Drug uptake (Muscle tissue [27]): 0.73 % ID/g | Drug uptake (Kidney [28]): 6.94 % ID/g | Drug uptake (Lung [29]): 2.03 % ID/g | Drug uptake (Brain [30]): 2.34 % ID/g | Drug uptake (Lung [31]): 2.72 % ID/g | Drug uptake (Heart [32]): 1.83 % ID/g | Drug uptake (Spleen [33]): 1.66 % ID/g | Drug uptake (Liver [34]): 3.52 % ID/g | logP [35]: 2.7 | Drug uptake (Heart [36]): 4.25 % ID/g | Drug uptake (Heart [37]): 2.28 % ID/g | Drug uptake (Liver [38]): 2.69 % ID/g | Drug uptake (Spleen [39]): 2.21 % ID/g | Drug uptake (Liver [40]): 5.54 % ID/g | Drug uptake (Spleen [41]): 1.43 % ID/g

CN(C)c1ccc(-c2cn(-c3ccc(OCCOCCOCCO)cc3)nn2)cc1
Ki [1]: 0.0165 µM

CN(C)c1ccc(-c2cn(-c3ccc(OCCCF)cc3)nn2)cc1
Ki [1]: 0.0062 µM

Source: ChEMBL document CHEMBL1145427, “Quick assembly of 1,4-diphenyltriazoles as probes targeting beta-amyloid aggregates in Alzheimer's disease” (J Med Chem, 2007)
